Assay [1] addresses Serine/threonine-protein kinase PAK 4 (Homo sapiens) (UniProt O96013). The assay can be described thus: Activity of human PAK4 kinase at 1 uM. In a few lines: (§1)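 Single-point screen in a 226-kinase panel run by an outside service. Test compound at 1 μM with ATP at 10 μM in every assay. Other assay conditions are not given.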
Assay [2] relates to PC-3. The assay can be described thus: Cell cycle arrest in human PC3 cells by accumulation at G1 phase at 4 uM after 48 hrs by flow cytometry relative to control. Format: functional. In a few lines:
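DNA content profiles by flow cytometry of PC-3 prostate tumor cells exposed to drug diluted in DMSO for 24 or 48 h. Phase distribution was compared with DMSO-treated control cells.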
Background: In flow cytometry, cells or beads pass a laser one at a time.

For assay [3], the target named is Serine/threonine-protein kinase WNK3 (Homo sapiens) (UniProt Q9BYP7). The assay can be described thus: Activity of human WNK3 kinase at 1 uM. A digest of the protocol: as §1
Assay [4] has as its target MAP kinase-activated protein kinase 3 (Homo sapiens) (UniProt Q16644). As to the kind of experiment: Activity of human MAPKAP-K3 kinase at 1 uM.
In assay [5] the target is Serine/threonine-protein kinase MARK1 (Homo sapiens) (UniProt Q9P0L2). As to the kind of experiment: Activity of human MARK1 kinase at 1 uM. A digest of the protocol: (§2)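 Single-point kinase profiling: each kinase in a 226-kinase panel tested with compound at 1 μM and ATP at 10 μM in every assay, run by an external screening service.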
Assay [6] deals with Calcium/calmodulin-dependent protein kinase type II subunit delta (Homo sapiens) (UniProt Q13557). As to the kind of experiment: Activity of human CaMK2delta kinase at 1 uM. A digest of the protocol:
as §2

Assay [7] deals with PC-3. The assay can be described thus: Cell cycle arrest in human PC3 cells by accumulation at >4N phase at 1 uM after 48 hrs by flow cytometry relative to control. In kind it is functional.
The target in assay [8] is Serine/threonine-protein kinase PAK 3 (Homo sapiens) (UniProt O75914). As to the kind of experiment: Activity of human PAK3 kinase at 1 uM. A digest of the protocol:
as §1

In assay [9] the target is MAP kinase-activated protein kinase 5 (Homo sapiens) (UniProt Q8IW41). The assay can be described thus: Activity of human PRAK kinase at 1 uM. In a few lines:
as §1

Assay [10] has as its target SRSF protein kinase 3 (Homo sapiens) (UniProt Q9UPE1). The assay can be described thus: Activity of human MSSK1 kinase at 1 uM.
For assay [11], the target named is Angiopoietin-1 receptor (Homo sapiens) (UniProt Q02763). The assay can be described thus: Activity of human Tie2 kinase at 1 uM. A digest of the protocol:
as §1

Assay [12] deals with Vascular endothelial growth factor receptor 3 (Homo sapiens) (UniProt P35916). As to the kind of experiment: Activity of human Flt4 kinase at 1 uM. In a few lines:
as §2

In assay [13] the target is Serine/threonine-protein kinase WNK2 (Homo sapiens) (UniProt Q9Y3S1). The assay can be described thus: Activity of human WNK2 kinase at 1 uM. A digest of the protocol:
(§3)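 Single-concentration screen across a 226-kinase panel run by an outside provider; test compound at 1 μM with 10 μM ATP in every assay. Other conditions not detailed.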

For assay [14], the target named is Ephrin type-B receptor 1 (Homo sapiens) (UniProt P54762). As to the kind of experiment: Inhibition of EphB1 kinase at 1 uM. In a few lines: (§4)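 Single-point screen within a 226-kinase panel, with compound at 1 μM and ATP at 10 μM in all assays.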
For another assay, the system named is Calu-6. As to the kind of experiment: Antiproliferative activity against human Calu6 cells after 96 hrs by BrdU cell proliferation ELISA. The conditions noted are these: Calu-6, 96 h. Format: functional, cell-based. A digest of the protocol:
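BrdU incorporation proliferation assay on cultured human tumor lines; IC50 values derived from growth inhibition.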
(In general: In an ELISA, binding on a coated surface is turned into a signal by an enzyme label.)

The nature of assay [15]: Inhibition of CAMK2 by radioactive flashplate assay.
Assay [16] addresses Serine/threonine-protein kinase D1 (Homo sapiens) (UniProt Q15139). As to the kind of experiment: Activity of human PKCmu kinase at 1 uM. A digest of the protocol:
as §2

Assay [17] has as its target Serine/threonine-protein kinase PLK3 (Homo sapiens) (UniProt Q9H4B4). As to the kind of experiment: Activity of human Plk3 kinase at 1 uM. A digest of the protocol: as §3
In assay [18] the target is Tyrosine-protein kinase Yes (Homo sapiens) (UniProt P07947). The assay can be described thus: Inhibition of Yes kinase at 1 uM. A digest of the protocol: as §4
Assay [19] deals with Testis-specific serine/threonine-protein kinase 2 (Homo sapiens) (UniProt Q96PF2). As to the kind of experiment: Activity of human TSSK2 kinase at 1 uM. In a few lines: as §1
The target in assay [20] is Discoidin domain-containing receptor 2 (Homo sapiens) (UniProt Q16832). The assay can be described thus: Activity of human DDR2 kinase at 1 uM.
For assay [21], the target named is Hepatocyte growth factor receptor (Homo sapiens) (UniProt P08581). The assay can be described thus: Activity of human Met kinase at 1 uM. In a few lines:
as §2

The target in assay [22] is Tyrosine-protein kinase Lck (Homo sapiens) (UniProt P06239). The assay can be described thus: Activity of human Lck kinase at 1 uM. A digest of the protocol: as §2
Assay [23] deals with Cyclin-dependent kinase 7/ cyclin H (Homo sapiens) (UniProt P51946+P50613). The assay can be described thus: Activity of human CDK7/cyclin H/MAT1 kinase at 1 uM. In kind it is protein-complex assay. A digest of the protocol: as §2

Each structure is given as a SMILES string. A value given as a limit tells only on which side of the number the result lay.

Sequence of Serine/threonine-protein kinase PLK3 (Homo sapiens) (Q9H4B4 whole entry, looked up): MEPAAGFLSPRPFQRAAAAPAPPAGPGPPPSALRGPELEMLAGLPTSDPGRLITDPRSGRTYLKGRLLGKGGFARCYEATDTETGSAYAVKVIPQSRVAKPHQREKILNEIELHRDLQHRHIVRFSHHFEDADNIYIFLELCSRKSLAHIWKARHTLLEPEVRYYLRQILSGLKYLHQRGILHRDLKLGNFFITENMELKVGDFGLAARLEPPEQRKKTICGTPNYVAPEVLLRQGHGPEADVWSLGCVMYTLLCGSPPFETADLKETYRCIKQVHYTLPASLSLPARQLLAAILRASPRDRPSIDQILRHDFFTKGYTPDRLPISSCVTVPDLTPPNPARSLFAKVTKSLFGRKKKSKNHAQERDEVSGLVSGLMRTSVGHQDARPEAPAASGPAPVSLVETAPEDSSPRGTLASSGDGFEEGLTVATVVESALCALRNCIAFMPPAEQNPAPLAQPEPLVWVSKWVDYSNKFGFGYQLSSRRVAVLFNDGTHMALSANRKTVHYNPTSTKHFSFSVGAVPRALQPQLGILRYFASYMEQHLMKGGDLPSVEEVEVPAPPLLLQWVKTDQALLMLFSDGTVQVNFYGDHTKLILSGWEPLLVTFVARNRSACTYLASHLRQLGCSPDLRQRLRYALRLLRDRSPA
Sequence of Calcium/calmodulin-dependent protein kinase type II subunit delta (Homo sapiens) (Q13557 whole entry): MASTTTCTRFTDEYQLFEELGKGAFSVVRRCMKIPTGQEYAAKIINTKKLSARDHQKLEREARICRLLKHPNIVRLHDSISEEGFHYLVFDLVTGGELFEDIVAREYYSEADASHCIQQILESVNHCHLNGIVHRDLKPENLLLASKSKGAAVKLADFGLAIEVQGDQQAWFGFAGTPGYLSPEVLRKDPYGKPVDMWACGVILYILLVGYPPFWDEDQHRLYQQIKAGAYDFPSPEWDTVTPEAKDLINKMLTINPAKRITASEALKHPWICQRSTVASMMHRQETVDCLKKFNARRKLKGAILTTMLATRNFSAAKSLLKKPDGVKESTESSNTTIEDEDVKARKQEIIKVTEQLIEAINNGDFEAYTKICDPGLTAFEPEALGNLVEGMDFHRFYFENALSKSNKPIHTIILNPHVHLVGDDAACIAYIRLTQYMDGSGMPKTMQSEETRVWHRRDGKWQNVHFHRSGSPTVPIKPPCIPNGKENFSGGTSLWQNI
Sequence of Tyrosine-protein kinase Lck (Homo sapiens) (P06239 2-509 limits assumed): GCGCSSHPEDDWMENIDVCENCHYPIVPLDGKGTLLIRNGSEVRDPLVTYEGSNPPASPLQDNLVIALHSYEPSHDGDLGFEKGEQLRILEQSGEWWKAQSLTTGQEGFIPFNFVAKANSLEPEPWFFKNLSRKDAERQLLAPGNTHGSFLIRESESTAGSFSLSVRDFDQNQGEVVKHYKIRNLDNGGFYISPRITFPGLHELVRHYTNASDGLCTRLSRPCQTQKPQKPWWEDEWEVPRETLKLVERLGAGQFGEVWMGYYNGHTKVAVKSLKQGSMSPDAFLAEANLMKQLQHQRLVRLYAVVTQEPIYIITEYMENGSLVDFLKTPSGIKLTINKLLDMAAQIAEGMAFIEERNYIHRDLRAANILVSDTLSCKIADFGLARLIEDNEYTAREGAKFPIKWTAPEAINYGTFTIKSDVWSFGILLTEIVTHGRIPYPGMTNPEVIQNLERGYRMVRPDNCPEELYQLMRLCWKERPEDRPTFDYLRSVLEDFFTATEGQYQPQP
Sequence of Serine/threonine-protein kinase MARK1 (Homo sapiens) (Q9P0L2 whole entry, looked up): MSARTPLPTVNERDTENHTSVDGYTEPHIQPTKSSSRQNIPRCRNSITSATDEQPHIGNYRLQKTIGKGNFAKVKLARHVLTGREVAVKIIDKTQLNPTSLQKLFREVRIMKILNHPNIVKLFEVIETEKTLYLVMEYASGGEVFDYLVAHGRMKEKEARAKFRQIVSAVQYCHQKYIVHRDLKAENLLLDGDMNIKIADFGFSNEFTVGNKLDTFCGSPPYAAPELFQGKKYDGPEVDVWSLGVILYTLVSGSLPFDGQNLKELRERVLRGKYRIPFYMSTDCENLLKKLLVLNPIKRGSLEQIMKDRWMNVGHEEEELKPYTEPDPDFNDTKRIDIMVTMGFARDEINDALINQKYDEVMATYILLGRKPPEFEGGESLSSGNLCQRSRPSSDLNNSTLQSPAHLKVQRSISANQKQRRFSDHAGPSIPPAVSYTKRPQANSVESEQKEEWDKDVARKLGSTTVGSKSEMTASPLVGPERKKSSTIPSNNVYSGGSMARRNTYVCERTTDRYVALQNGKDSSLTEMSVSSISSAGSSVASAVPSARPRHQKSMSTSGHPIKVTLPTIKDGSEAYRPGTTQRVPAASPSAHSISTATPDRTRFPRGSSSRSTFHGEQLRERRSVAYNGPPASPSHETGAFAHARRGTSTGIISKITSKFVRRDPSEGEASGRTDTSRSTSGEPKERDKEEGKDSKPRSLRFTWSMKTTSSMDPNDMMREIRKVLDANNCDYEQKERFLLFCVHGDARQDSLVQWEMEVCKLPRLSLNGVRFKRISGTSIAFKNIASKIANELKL
Sequence of Vascular endothelial growth factor receptor 3 (Homo sapiens) (P35916 whole entry): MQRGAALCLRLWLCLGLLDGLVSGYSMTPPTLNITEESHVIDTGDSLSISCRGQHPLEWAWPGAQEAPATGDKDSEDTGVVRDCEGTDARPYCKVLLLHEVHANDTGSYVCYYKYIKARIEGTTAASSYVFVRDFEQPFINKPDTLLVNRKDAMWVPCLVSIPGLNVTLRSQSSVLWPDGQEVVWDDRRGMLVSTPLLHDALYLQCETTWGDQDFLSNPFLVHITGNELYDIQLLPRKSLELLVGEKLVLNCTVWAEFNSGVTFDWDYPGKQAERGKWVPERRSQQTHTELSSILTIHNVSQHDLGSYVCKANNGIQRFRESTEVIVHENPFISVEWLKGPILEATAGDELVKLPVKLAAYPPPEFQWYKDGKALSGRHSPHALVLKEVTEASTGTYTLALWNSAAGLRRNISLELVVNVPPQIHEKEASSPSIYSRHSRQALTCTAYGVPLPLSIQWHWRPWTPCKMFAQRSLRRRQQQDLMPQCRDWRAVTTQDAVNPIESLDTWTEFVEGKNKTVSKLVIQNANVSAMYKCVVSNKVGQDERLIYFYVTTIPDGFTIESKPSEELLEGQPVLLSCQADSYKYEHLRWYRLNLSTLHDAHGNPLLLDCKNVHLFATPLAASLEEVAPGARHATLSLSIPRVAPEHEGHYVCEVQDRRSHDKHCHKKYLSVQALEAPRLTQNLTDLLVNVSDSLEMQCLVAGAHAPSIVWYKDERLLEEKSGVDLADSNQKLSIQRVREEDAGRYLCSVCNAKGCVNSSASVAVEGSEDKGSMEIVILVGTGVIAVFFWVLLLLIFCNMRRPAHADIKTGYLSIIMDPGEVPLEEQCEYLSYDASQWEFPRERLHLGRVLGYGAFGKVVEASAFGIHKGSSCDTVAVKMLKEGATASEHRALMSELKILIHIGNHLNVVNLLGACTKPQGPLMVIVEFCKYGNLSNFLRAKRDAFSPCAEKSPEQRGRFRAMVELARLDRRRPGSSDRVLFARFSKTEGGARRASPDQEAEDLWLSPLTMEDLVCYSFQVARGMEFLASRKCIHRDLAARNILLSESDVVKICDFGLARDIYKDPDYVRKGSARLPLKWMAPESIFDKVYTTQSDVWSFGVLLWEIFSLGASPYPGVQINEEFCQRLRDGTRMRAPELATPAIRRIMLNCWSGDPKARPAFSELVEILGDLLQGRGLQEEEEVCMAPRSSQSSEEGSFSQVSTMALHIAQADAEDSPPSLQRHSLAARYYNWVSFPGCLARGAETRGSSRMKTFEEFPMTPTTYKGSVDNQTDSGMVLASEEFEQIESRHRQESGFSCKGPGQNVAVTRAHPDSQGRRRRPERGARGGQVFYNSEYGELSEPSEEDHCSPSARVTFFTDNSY
Sequence of MAP kinase-activated protein kinase 3 (Homo sapiens) (Q16644 whole entry, looked up): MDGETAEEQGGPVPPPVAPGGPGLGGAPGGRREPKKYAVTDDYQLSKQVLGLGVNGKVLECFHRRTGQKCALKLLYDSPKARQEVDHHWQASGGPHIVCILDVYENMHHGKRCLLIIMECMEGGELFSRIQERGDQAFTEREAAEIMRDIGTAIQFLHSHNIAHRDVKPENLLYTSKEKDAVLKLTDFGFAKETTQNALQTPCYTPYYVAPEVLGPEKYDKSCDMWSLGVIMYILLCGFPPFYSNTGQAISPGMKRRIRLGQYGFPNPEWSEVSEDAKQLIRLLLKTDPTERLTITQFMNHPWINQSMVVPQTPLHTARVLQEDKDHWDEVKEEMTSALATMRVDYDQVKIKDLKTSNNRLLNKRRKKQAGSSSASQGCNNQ
Sequence of Discoidin domain-containing receptor 2 (Homo sapiens) (Q16832 whole entry, the tested form may be a part): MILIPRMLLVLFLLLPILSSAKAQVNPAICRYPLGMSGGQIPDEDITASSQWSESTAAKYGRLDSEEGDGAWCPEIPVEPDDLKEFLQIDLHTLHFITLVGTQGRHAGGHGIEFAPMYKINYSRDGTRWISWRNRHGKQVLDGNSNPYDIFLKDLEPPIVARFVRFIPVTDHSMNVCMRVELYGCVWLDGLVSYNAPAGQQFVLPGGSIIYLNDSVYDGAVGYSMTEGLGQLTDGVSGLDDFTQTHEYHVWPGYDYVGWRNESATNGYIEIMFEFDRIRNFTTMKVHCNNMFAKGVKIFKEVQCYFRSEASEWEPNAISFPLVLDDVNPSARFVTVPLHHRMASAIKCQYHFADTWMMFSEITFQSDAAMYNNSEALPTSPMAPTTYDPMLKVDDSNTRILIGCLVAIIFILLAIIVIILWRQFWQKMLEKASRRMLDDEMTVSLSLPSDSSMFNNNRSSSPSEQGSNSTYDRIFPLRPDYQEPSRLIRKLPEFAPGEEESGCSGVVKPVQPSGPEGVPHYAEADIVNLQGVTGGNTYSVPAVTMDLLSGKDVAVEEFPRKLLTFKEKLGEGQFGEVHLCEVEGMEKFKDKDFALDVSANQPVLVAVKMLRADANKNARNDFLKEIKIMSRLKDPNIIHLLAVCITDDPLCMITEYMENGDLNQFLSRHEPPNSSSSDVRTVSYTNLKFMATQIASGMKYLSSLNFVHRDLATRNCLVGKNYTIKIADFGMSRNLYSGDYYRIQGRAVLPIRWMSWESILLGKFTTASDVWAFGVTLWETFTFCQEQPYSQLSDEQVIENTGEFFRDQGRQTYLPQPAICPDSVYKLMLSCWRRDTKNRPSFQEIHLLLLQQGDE

Turning to `O=C(O)c1ccc(Nc2ncc3c(n2)-c2ccc(Cl)cc2C(c2c(F)cccc2F)=NC3)cc1` [MLN-8054], the Activity in assay [1] was determined as 96%; in the assay with PC-3 [2] it was 12.9%; in assay [3], 88%; in [4], 104%; in assay [5], 106%; in assay [6], 123%. Besides, the Activity with PC-3 [7] worked out at 7%; in [8], 94%; in assay [9], 110%; in [10], 100%; in assay [11] it was 51%; in [12], 6%. Further, the Activity worked out at 109% in assay [13]; 112% in assay [16]; 105% in assay [17]; 101% in [19]; 87% in [20]; 140% in assay [21]. Also, the Activity in assay [22] is 59%; in [23], 105%. Further, the inhibition was 65% in [14] and 80% in assay [18]. Further, the values for the IC50 (in the assay with Calu-6; in [15]) were 220 nM and greater than 100000 nM, respectively.

The inhibition is the percentage by which the read-out fell short of the control. Usually IC50 stands for the concentration at which inhibition is half-maximal.

Values taken from ChEMBL document CHEMBL1147076, “Antitumor activity of MLN8054, an orally active small-molecule inhibitor of Aurora A kinase” (Proc Natl Acad Sci U S A, 2007).
